# From ChEMBL document CHEMBL1135145, “Synthesis and bioactivities of novel 4,5,6,7-tetrahydrothieno[2,3-c]pyridines as inhibitors of tumor necrosis factor-alpha (TNF-alpha) production” (Bioorg Med Chem Lett, 2002)
# System: Rattus norvegicus
# Experiment: Compound was evaluated in vivo for the inhibition of LPS-stimulated serum TNF-alpha production in rat after oral administration at a dose 100 mg/kg
# Assay type: functional
# In short: (§1)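 Male SD rats, 6 weeks old, given compound orally as a suspension in 0.5% CMC. LPS (E. coli B055:B5, 0.1 mg/kg) injected iv 1 h after dosing. Animals killed and bled 90 min later. Serum TNF-α measured by ELISA. ED50 derived from TNF-α yield relative to LPS controls without compound.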
row,Compound,inhibition in vivo at 100 mg/kg
1,CC(=O)CCCCn1c(=O)c2c(ncn2C)n(C)c1=O [PENTOXIFYLLINE],74.4%

# System: Rattus norvegicus
# Experiment: Compound was evaluated in vivo for the inhibition of LPS-stimulated serum TNF-alpha production in rat after oral administration of the compound
# Assay type: functional
# In short: as §1
row,Compound,ED50
1,C[C@@H]1C[C@H]2[C@@H]3CCC4=CC(=O)C=C[C@]4(C)[C@@]3(F)[C@@H](O)C[C@]2(C)[C@@]1(O)C(=O)CO [DEXAMETHASONE],0.12 mg/kg

# Species on record: Rattus norvegicus
# Experiment: In vitro inhibition of lipopolysaccharide stimulated tumor necrosis factor-alpha production in rat whole blood
# Assay type: functional
# In short: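 Rat whole blood diluted to 50% in RPMI-1640 containing streptomycin and penicillin. Compound in DMSO, or DMSO vehicle, preincubated for 30 min at 37 °C in 5% CO2. Stimulated with 10 µg/mL LPS (E. coli B055:B5) and incubated 4 h under the same conditions. IC50 taken for inhibition of TNF-α production.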
row,Compound,IC50
1,CC(C)C(=O)Nc1sc2c(c1C(=O)c1ccccc1Cl)CCNC2,4 µM
2,CN1CCc2c(sc(NC(=O)C3CC3)c2C(=O)c2ccccc2Cl)C1,1.3 µM
3,CC(=O)N1CCc2c(sc(NC(=O)C(C)C)c2C(=O)c2cccc(Cl)c2)C1,7.6 µM
4,O=C(Nc1sc2c(c1C(=O)c1ccccc1Cl)CCN(Cc1ccccc1)C2)c1cccnc1,7.1 µM
5,CCOC(=O)c1c(NC(=O)C2CC2)sc2c1CCN(C(C)=O)C2,10 µM
6,CC(=O)N1CCc2c(sc(N(C)C(=O)C(C)C)c2C(=O)c2ccccc2Cl)C1,33 µM
7,CC(C)C(=O)Nc1sc2c(c1C(=O)c1ccccc1Cl)CCN(C)C2,2 µM
8,CC(=O)N1CCc2c(sc(NC(=O)c3ccncc3)c2C(=O)c2ccccc2Cl)C1,21 µM
9,CC(=O)N1CCc2c(sc(NC(=O)C(C)C)c2C(=O)c2ccccc2C)C1,3.9 µM
10,CC(=O)N1CCc2c(sc(N)c2C(=O)c2ccccc2Cl)C1,72 µM
11,CC(=O)N1CCc2c(sc(NC(=O)C3CC3)c2C(=O)c2ccccc2C)C1,2.9 µM
12,CC(=O)N1CCc2c(sc(NC(=O)C(C)(C)C)c2C(O)c2ccccc2Cl)C1 (configuration not stated),19 µM
13,CC(=O)N1CCc2c(sc(NC(=O)C(C)C)c2C(=O)c2ccccc2)C1,3 µM
14,CCN(CC)C(=O)Nc1sc2c(c1C(=O)c1c(OC)cccc1OC)CCN(C(C)=O)C2,3.8 µM
15,CC(=O)N1CCc2c(sc(NC(=O)C(C)C)c2C(C)O)C1 (configuration not stated),38 µM
16,CC(=O)N1CCc2c(C(=O)c3ccccc3Cl)csc2C1,38 µM
17,O=C(c1ccccc1Cl)c1c(N(CC2CCCCC2)CC2CCCCC2)sc2c1CCN(C(=O)C1CC1)C2,> 100 µM
18,CC(=O)N1CCc2c(sc(NC(=O)c3cccnc3)c2C(=O)c2ccccc2)C1,14 µM
19,CC(=O)N1CCc2c(sc(NC(=O)CCc3ccccc3)c2C(=O)c2ccccc2Cl)C1,> 100 µM
20,CC(=O)N1CCc2c(sc(N(CC(C)C)CC(C)C)c2C(=O)c2ccccc2Cl)C1,30 µM
21,CC(=O)N1CCc2c(sc(NC(=O)c3cccnc3)c2C(=O)c2cccc(Cl)c2)C1,36 µM
22,O=C(c1ccccc1Cl)c1c(NC(=O)C2CC2)sc2c1CCN(Cc1ccccc1)C2,6.5 µM
23,CCN(CC)C(=O)N(C)c1sc2c(c1C(=O)c1ccccc1Cl)CCN(C(C)=O)C2,10 µM
24,CC(=O)N1CCc2c(sc(NC(=O)C(C)Br)c2C(=O)c2ccccc2Cl)C1 (configuration not stated),6 µM

row,Compound,IC50
1,CC(C)CN(CC(C)C)c1sc2c(c1C(=O)c1ccccc1Cl)CCN(C(=O)C1CC1)C2,> 100 µM
2,CC(=O)N1CCc2c(sc(NC(=O)CCl)c2C(=O)c2ccccc2Cl)C1,> 100 µM
3,CC(=O)N1CCc2c(sc(NC(=O)C(C)C)c2C(=O)c2ccccc2Cl)C1,2.6 µM
4,C[C@@H]1C[C@H]2[C@@H]3CCC4=CC(=O)C=C[C@]4(C)[C@@]3(F)[C@@H](O)C[C@]2(C)[C@@]1(O)C(=O)CO [DEXAMETHASONE],0.02 µM
5,CCN1CCc2c(sc(NC(=O)C(C)C)c2C(=O)c2ccccc2Cl)C1,0.92 µM
6,CC(=O)N1CCc2c(sc(NC(=O)c3ccccc3)c2C(=O)c2ccccc2)C1,48 µM
7,CCOC(=O)c1c(NC(=O)c2cccnc2)sc2c1CCN(C(C)=O)C2,22 µM
8,CC(=O)N1CCc2c(sc(NC(=O)C(C)N)c2C(=O)c2ccccc2Cl)C1 (configuration not stated),8 µM
9,CCN1CCc2c(sc(NC(=O)C(C)C)c2C(O)c2ccccc2Cl)C1 (configuration not stated),100 µM
10,CCC(=O)Nc1sc2c(c1C(=O)c1ccccc1Cl)CCN(C(C)=O)C2,15 µM
11,CC(=O)N1CCc2c(sc(NC(=O)C3CC3)c2C(=O)c2ccccc2)C1,3 µM
12,CC(=O)N1CCc2c(sc(NC(=O)C3CC3)c2C(=O)c2cccc(Cl)c2)C1,20 µM
13,CC(C)C(=O)Nc1sc2c(c1C(=O)c1ccccc1Cl)CCN(Cc1ccccc1)C2,5 µM
14,CC(=O)c1c(NC(=O)C2CC2)sc2c1CCN(C(C)=O)C2,28 µM
15,CC(=O)N1CCc2c(sc(NC(=O)/C=C/c3ccccc3)c2C(=O)c2ccccc2Cl)C1,> 100 µM
16,O=C(Nc1sc2c(c1C(=O)c1ccccc1Cl)CCN(Cc1ccccc1)C2)c1ccccc1,> 100 µM
17,COc1ccc(C(=O)c2c(NC(C)=O)sc3c2CCN(C(C)=O)C3)cc1,26 µM
18,CC(=O)N1CCc2c(sc(NC(=O)c3cccnc3)c2C(=O)c2ccccc2Cl)C1,12 µM
19,O=C(c1ccccc1Cl)c1c(NC(=O)C2CC2)sc2c1CCN(C(=O)C1CC1)C2,0.9 µM
20,CC(=O)N1CCc2c(sc(NC(=O)C3CC3)c2C(=O)c2ccccc2Cl)C1,3 µM
21,CCc1c(NC(=O)C(C)C)sc2c1CCN(C(C)=O)C2,23 µM
22,O=C(Nc1sc2c(c1C(=O)c1ccccc1Cl)CCN(C(=O)C1CC1)C2)c1cccnc1,3.9 µM
23,CCCCCCC(=O)Nc1sc2c(c1C(=O)c1ccccc1Cl)CCN(C(C)=O)C2,> 100 µM
24,CC(=O)N1CCc2c(sc(NC(=O)C(C)C)c2C(=O)c2ccc(Cl)cc2)C1,> 100 µM

row,Compound,IC50
1,CCOC(=O)c1c(NC(=O)C(C)C)sc2c1CCN(C(C)=O)C2,22 µM
2,CC(=O)N1CCc2c(sc(NC(=O)C(C)(C)C)c2C(=O)c2ccccc2Cl)C1,3.4 µM
3,CC(=O)N1CCc2c(sc(N(CC3CCCCC3)CC3CCCCC3)c2C(=O)c2ccccc2Cl)C1,100 µM
4,CC(=O)N1CCc2c(sc(NC(=O)C(C)(C)C)c2Cc2ccccc2Cl)C1,29 µM
5,Nc1sc2c(c1C(=O)c1ccccc1Cl)CCNC2,> 100 µM
6,CCN1CCc2c(sc(NC(=O)C(C)C)c2C(=O)c2ccc3c(c2)OCO3)C1,78 µM
7,CC(=O)Nc1sc2c(c1C(=O)c1ccccc1Cl)CCN(C(C)=O)C2,9.5 µM
8,CC(=O)N1CCc2c(sc(NC(=O)c3ccccc3)c2C(=O)c2ccccc2Cl)C1,46 µM
9,CC(C)C(=O)Nc1sc2c(c1C(=O)c1ccccc1Cl)CCN(C(=O)C1CC1)C2,2.6 µM
10,CC(=O)N1CCc2c(sc(N(C)C(=O)C3CC3)c2C(=O)c2ccccc2Cl)C1,74 µM
11,CC(=O)N1CCc2c(sc(NC(=O)C3CCC3)c2C(=O)c2ccccc2Cl)C1,2.9 µM
12,CCN1CCc2c(sc(N(CC)C(=O)C(C)C)c2C(=O)c2ccccc2Cl)C1,10 µM
13,CC(=O)CCCCn1c(=O)c2c(ncn2C)n(C)c1=O [PENTOXIFYLLINE],40 µM
14,CC(=O)c1c(NC(=O)C(C)C)sc2c1CCN(C(C)=O)C2,35 µM
15,O=C(Nc1sc2c(c1C(=O)c1ccccc1Cl)CCN(C(=O)C1CC1)C2)c1ccccc1,> 100 µM
16,CC(=O)N1CCc2c(sc(NC(=O)C(C)Cl)c2C(=O)c2ccccc2Cl)C1 (configuration not stated),12 µM
17,COc1ccc(C(=O)c2c(NC(C)=O)sc3c2CCN(C(C)=O)C3)cc1OC,46 µM
18,CC(=O)N1CCc2c(sc(NC(=O)C3CCCCC3)c2C(=O)c2ccccc2Cl)C1,39 µM
19,CCNC(=O)Nc1sc2c(c1C(=O)c1ccccc1Cl)CCN(C(C)=O)C2,10 µM
20,CCN(CC)C(=O)Nc1sc2c(c1C(=O)c1ccccc1Cl)CCN(C(C)=O)C2,0.51 µM
21,COc1cccc(OC)c1C(=O)c1c(NC(C)=O)sc2c1CCN(C(C)=O)C2,88 µM
22,CC(=O)N1CCc2c(sc(NC(=O)c3ccc(F)cc3)c2C(=O)c2ccccc2Cl)C1,100 µM

# System: Rattus norvegicus
# Experiment: Compound was evaluated in vivo for the inhibition of LPS-stimulated serum TNF-alpha production in rat after oral administration at a dose 50 mg/kg
# Assay type: functional
# In short: as §1
row,Compound,inhibition in vivo at 50 mg/kg
1,CCOC(=O)c1c(NC(=O)C2CC2)sc2c1CCN(C(C)=O)C2,64.2%
2,CC(=O)N1CCc2c(sc(NC(=O)C(C)C)c2C(=O)c2ccccc2C)C1,3.9%
3,CC(=O)N1CCc2c(sc(NC(=O)C3CC3)c2C(=O)c2ccccc2C)C1,58.6%
4,CC(=O)N1CCc2c(sc(NC(=O)C(C)C)c2C(=O)c2ccccc2)C1,35%
5,CC(=O)N1CCc2c(sc(NC(=O)C(C)C)c2C(=O)c2ccccc2Cl)C1,2.4%
6,CC(=O)N1CCc2c(sc(NC(=O)C3CC3)c2C(=O)c2ccccc2)C1,34.1%
7,CC(=O)c1c(NC(=O)C2CC2)sc2c1CCN(C(C)=O)C2,31.3%
8,CC(=O)N1CCc2c(sc(NC(=O)C3CC3)c2C(=O)c2ccccc2Cl)C1,35%
9,CCOC(=O)c1c(NC(=O)C(C)C)sc2c1CCN(C(C)=O)C2,49.1%
10,CC(=O)c1c(NC(=O)C(C)C)sc2c1CCN(C(C)=O)C2,22.7%
